Experimental data as given in ChEMBL document CHEMBL3259624, “Netamines H-N, tricyclic alkaloids from the marine sponge Biemna laboutei and their antimalarial activity” (J Nat Prod, 2014).
The source made the active and inactive calls. The calls are words filed in the database; no cut-off is given here.

What was measured:
KB [1] = assay: Cytotoxicity against human KB cells at 1 uM after 72 hrs; format: functional, cell-based
Method in brief: (§1)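 KB cells exposed to compounds for 72 h, with DMSO-only cells as control. Proliferation was read with CellTiter 96 Aqueous One reagent and expressed as % inhibition of proliferation relative to the DMSO control, as mean ± SE of triplicate.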

KB [2] = assay: Cytotoxicity against human KB cells after 72 hrs; format: functional, cell-based; method in brief: as §1
Plasmodium falciparum = assay: Antiplasmodial activity against Plasmodium falciparum by LDH assay; format: functional, organism-based

Structure (SMILES)	Activity (KB [1])	IC50 (KB [2]) [nM]	IC50 (Plasmodium falciparum) [nM]
CCCC[C@@H]1c2nc(N)nc3c2[C@@H](CC3)C[C@H]1CCC	inactive	–	–
CCC/C=C\CC1=C2N=C(N)N[C@H]3CC[C@@H](C[C@H]1C)[C@@H]23 (relative stereo)	–	1000	–
CCC/C=C\C[C@H]1c2nc(N)nc3c2[C@@H](CC3)C[C@H]1CCC	inactive	–	–
CC/C=C/C1=C2N=C(N)N[C@H]3CC[C@@H](C[C@@H]1C)[C@@H]23	inactive	–	–
CCCCCCC1=C2N=C(N)N[C@H]3CC[C@@H](C[C@H]1CCC)[C@@H]23	inactive	–	–
CCC/C=C\C[C@H]1c2nc(N)nc3c2[C@@H](CC3)C[C@H]1C	inactive	–	20700
CCC/C=C\C[C@@H]1c2nc(N)nc3c2[C@@H](CC3)C[C@H]1C	inactive	–	–
CCC/C=C\C[C@@H]1c2nc(N)nc3c2[C@@H](CC3)C[C@H]1CCC (relative stereo)	inactive	–	–
CCC[C@@H]1C[C@@H]2CC[C@@H]3NC(N)=NC(=C1CC)[C@H]23 (relative stereo)	inactive	–	2400
